Experimental data reported in PubChem BioAssay AID2307 (NMMLSC, 2010).

Molecular target: Regulator of G-protein signaling 8 (Homo sapiens) (UniProt P57771)
Assay: RGS8-Galphao interaction modulators, SAR follow-up, biochemical, multiplex bead flow cytometry, SAR compounds (AID 2307)
Settings: bead-based flow cytometry, AF488-Galphao binding to RGS8; for Ki: measured here: Ki calculated from EC50
In short: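 Assay system – streptavidin bead-bound biotinylated RGS8 · Probe or stimulus – 7 nM activated AF488-Galphao · Timing – Bead–Galphao binding for 30–90 min at room temperature · Detection – flow cytometry, 530 nm bead fluorescence · Read-out – percent binding vs DMSO and RGS-free beads, four-parameter EC50, Ki from EC50 · Control set – DMSO wells as high, RGS-free blank beads as low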

Chain of Regulator of G-protein signaling 8 (Homo sapiens) (P57771 whole entry, looked up): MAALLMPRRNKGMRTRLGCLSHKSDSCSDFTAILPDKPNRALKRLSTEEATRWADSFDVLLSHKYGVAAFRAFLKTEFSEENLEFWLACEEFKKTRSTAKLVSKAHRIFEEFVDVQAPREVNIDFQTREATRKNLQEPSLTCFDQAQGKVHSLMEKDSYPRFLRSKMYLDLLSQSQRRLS

Row | Ki | EC50 | SMILES
1 | 460 nM | – | Cc1cccc(N2CCN(C(=O)Cn3sc4nc(C)cc(C)c4c3=O)CC2C)c1 (stereo not given)
2 | 150 nM | – | CCOC(=O)c1sc(NC(=O)CSc2nnc(Cc3ccccc3)o2)c(C#N)c1C
3 | 20 nM | 29 nM | NS(=O)(=O)c1ccc(N/N=C/c2ccc(O)c(O)c2O)c([N+](=O)[O-])c1
4 | 3590 nM | – | CCC(=O)NC(c1ccc(C)cc1)c1cc([N+](=O)[O-])c2cccnc2c1O (stereo not given)
5 | 400 nM | – | Nc1c(C(=O)NCC2CCCO2)sc2nc3c(c(-c4ccco4)c12)CC/C3=C/c1ccco1 (stereo not given)
6 | 100 nM | – | O=C(COc1ccccc1C(=O)N/N=C/c1ccc(O)c(O)c1)N/N=C/c1ccc(O)c(O)c1
7 | 700 nM | – | COC(=O)CCC(=O)Nc1sc(C)c(C)c1C(N)=O
8 | 340 nM | – | CCN(CC)S(=O)(=O)c1cccc(C(=O)N/N=C/c2ccc(O)c(O)c2O)c1
9 | 2590 nM | – | CCN(CC)S(=O)(=O)c1cccc(-c2n[nH]c(=S)n2/N=C/c2ccc(C(=O)OC)cc2)c1
10 | 580 nM | – | CC1(C)OC(=O)C(=Cc2ccc(-c3ccc(S(N)(=O)=O)cc3)o2)C(=O)O1
11 | 170 nM | – | CC(NC(=O)c1sc2cc([N+](=O)[O-])ccc2c1Cl)C(C)(C)C (stereo not given)
12 | 260 nM | – | CN=c1scc(C)n1/N=C/c1ccc(O)c(O)c1O
13 | 470 nM | – | O=C(NCCCN1CCOCC1)c1sc2cc([N+](=O)[O-])ccc2c1Cl
14 | 430 nM | – | Cc1[nH]n(-c2ccccc2)c(=S)c1C=NCCCN=Cc1c(C)[nH]n(-c2ccccc2)c1=S
15 | 320 nM | – | O=C(Cc1csc(N2CCOCC2)n1)N/N=C/c1ccc(O)c(O)c1O
16 | 2640 nM | – | Cc1cccc(N2CCN(C(=O)COc3nsc4nc(C)cc(C)c34)CC2C)c1 (stereo not given)
17 | 180 nM | – | Cc1[nH]n(-c2ccccc2)c(=S)c1C=Nc1cccc([N+](=O)[O-])c1
18 | 470 nM | – | CCN=c1scc(C)n1/N=C/c1ccc(O)c(O)c1O
19 | 60 nM | – | O=C1C(Cl)=C(N2CCCCC2)C(=O)C(Cl)=C1c1cnc(N2CCCCC2)s1
20 | 70 nM | – | CC(=O)OCCCNc1cc(Sc2nc3ccccc3s2)c2nonc2c1[N+](=O)[O-]
21 | 20 nM | – | CN1CCN(C2=C(Cl)C(=O)C(c3cnc(N4CCCCC4)s3)=C(Cl)C2=O)CC1
22 | 110 nM | – | Cc1cc(Cl)ccc1N=c1ssnc1Cl
23 | 150 nM | – | COc1ccc(C2=CC(=O)C=CC2=O)cc1
24 | 20 nM | – | O=c1c2ccccc2sn1-c1ccc(S(=O)(=O)N2CCCC2)cc1
